Source: ChEMBL document CHEMBL2396573, “Synthesis and evaluation of 8-amino-[1,2,4]triazolo[4,3-a]pyridin-3(2H)-one derivatives as glycogen synthase kinase-3 (GSK-3) inhibitors” (Bioorg Med Chem Lett, 2013)

Tests used:
[1] = target: Glycogen synthase kinase-3 (Homo sapiens, UniProt P49840+P49841); test: Inhibition of recombinant human GSK3 using YRRAAVPPSPSLSRHSSPHQ(pS)EDEEE as substrate preincubated for 10 mins followed by [33P-gamma]-ATP addition measured after 30 mins by liquid scintillation counting analysis; type: protein assay
How it was run: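 Reaction started with 1 µM ATP […] 33P-γ-ATP, run 30 min at 30 °C, and stopped with 3% phosphoric acid. Product captured on P81 paper and read by scintillation counting. IC50 is the mean of triplicates.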

[2] = Inhibition of GSK3 in rat […] cells assessed as reduction in glucose production after overnight incubation by fluorescence assay; type: cell-based
How it was run: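 Rat hepatoma H4IIE cells grown in DMEM + 10% FBS, 2 mM L-glutamine and penicillin–streptomycin at 37 °C, 5% CO2, and passaged at 75% confluence. Plated at 100,000 cells/well, attached ~3 h, then PBS-washed and held overnight in glucose- and serum-free DMEM with 20 mM lactate and 2 mM pyruvate. Compounds, diluted in this medium, added overnight. Glucose in medium read with Amplex Red/glucose oxidase (30 min, dark; ex 560/em 615 nm); mean of triplicates.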

[3] = target: Mitogen-activated protein kinase 13 (Homo sapiens) (UniProt O15264); test: Inhibition of human SAPK4 at 10 uM relative to control
[4] = target: Protein kinase C alpha type (Homo sapiens) (UniProt P17252); test: Inhibition of human PKCalpha at 10 uM relative to control
[5] = Elimination half life in rat at 3 mg/kg, iv by LC/MS/MS analysis; type: ADME, organism-based; parameters: dose 3 mg/kg, route intravenous; conditions: in vivo, read-out: beta t1/2 (converted)
How it was run: (§1)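 Rat PK, n = 3 animals; iv dose 3 mg/kg, oral dose 5 mg/kg. Plasma levels quantified by LC/MS/MS after dosing. Derived parameters: AUC0–inf, clearance, elimination half-life and oral bioavailability (F).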

[6] = AUC (0 to infinity) in rat at 3 mg/kg, iv by LC/MS/MS analysis; type: ADME, organism-based; parameters: time infinity, dose 3 mg/kg, route intravenous; conditions: plasma
How it was run: (§2)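 Rat pharmacokinetics with n = 3 per group. Compound given iv at 3 mg/kg or po at 5 mg/kg. Concentrations were measured by LC/MS/MS after administration. AUC0–inf is the area under the concentration–time curve. Clearance, elimination half-life and bioavailability were derived in the same study.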

[7] = Drug uptake in ICR mouse brain at 30 mg/kg, iv measured at 0.25 hrs by LC/MS/MS analysis; type: ADME, organism-based; parameters: dose 30 mg/kg, route intravenous; conditions: read-out: Drug uptake
How it was run: (§3)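 ICR mice, n = 3, given a single iv dose of 30 mg/kg. Plasma (ng/ml) and brain (ng/g) concentrations measured by LC/MS/MS at 0.25 and 0.75 h. Brain/plasma ratio taken from these paired values.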

[8] = target: Tyrosine-protein kinase Lck (Homo sapiens) (UniProt P06239); test: Inhibition of human LCK at 10 uM relative to control
[9] = target: 5'-AMP-activated protein kinase catalytic subunit alpha-1 (Homo sapiens) (UniProt Q13131); test: Inhibition of human AMPKalpha1 at 10 uM relative to control
[10] = target: Phosphorylase b kinase gamma catalytic chain, liver/testis isoform (Homo sapiens) (UniProt P15735); test: Inhibition of human PhKgamma2 at 10 uM relative to control
[11] = target: Ribosomal protein S6 kinase beta-1 (Homo sapiens) (UniProt P23443); test: Inhibition of human p70S6K at 10 uM relative to control
[12] = target: MAP kinase-activated protein kinase 2 (Homo sapiens) (UniProt P49137); test: Inhibition of human MAPKAP-K2 at 10 uM relative to control
[13] = target: Mitogen-activated protein kinase 14 (Homo sapiens) (UniProt Q16539); test: Inhibition of human SAPK2A at 10 uM relative to control
[14] = target: Ribosomal protein S6 kinase alpha-5 (Homo sapiens) (UniProt O75582); test: Inhibition of human MSK1 at 10 uM relative to control
[15] = target: Rho-associated protein kinase 2 (Homo sapiens) (UniProt O75116); test: Inhibition of human ROCK-2 at 10 uM relative to control
[16] = target: Glycogen synthase kinase-3 beta (Homo sapiens) (UniProt P49841); test: Inhibition of human GSK3beta at 10 uM relative to control
[17] = target: Mitogen-activated protein kinase 1 (Homo sapiens) (UniProt P28482); test: Inhibition of human MAPK1 at 10 uM relative to control
Homo sapiens = species on record: Homo sapiens; test: Inhibition of human PKA at 10 uM relative to control
[18] = target: Dual specificity mitogen-activated protein kinase kinase 1 (Homo sapiens) (UniProt Q02750); test: Inhibition of human MEK1 at 10 uM relative to control
[19] = target: CDK2/Cyclin A2 (Homo sapiens) (UniProt P24941+P20248); test: Inhibition of human CDK2/cyclinA at 10 uM relative to control; type: protein-complex assay
[20] = target: Serine/threonine-protein kinase Sgk1 (Homo sapiens) (UniProt O00141); test: Inhibition of human SGK at 10 uM relative to control
[21] = Ratio of drug level from brain to plasma in ICR mouse at 30 mg/kg, iv measured at 0.25 hrs; type: ADME, organism-based; parameters: dose 30 mg/kg, route intravenous; conditions: read-out: BPR; how it was run: as §3
[22] = Elimination half life in rat at 5 mg/kg, po by LC/MS/MS analysis; type: ADME, organism-based; parameters: dose 5 mg/kg, route oral; conditions: in vivo, read-out: beta t1/2 (converted); how it was run: as §1
[23] = target: Mitogen-activated protein kinase 12 (Homo sapiens) (UniProt P53778); test: Inhibition of human SAPK3 at 10 uM relative to control
[24] = Solubility of the compound in water; type: physicochemical
[25] = target: Serine/threonine-protein kinase Chk1 (Homo sapiens) (UniProt O14757); test: Inhibition of human CHK1 at 10 uM relative to control
[26] = target: Ribosomal protein S6 kinase alpha-3 (Homo sapiens) (UniProt P51812); test: Inhibition of human RSK2 at 10 uM relative to control
[27] = target: Casein kinase II (Homo sapiens) (UniProt P67870+P68400+P19784); test: Inhibition of human CK2 at 10 uM relative to control; type: protein-complex assay
[28] = Drug uptake in ICR mouse brain at 30 mg/kg, iv measured at 0.75 hrs by LC/MS/MS analysis; type: ADME, organism-based; parameters: dose 30 mg/kg, route intravenous; conditions: read-out: Drug uptake; how it was run: as §3
[29] = Plasma concentration in ICR mouse at 30 mg/kg, iv measured at 0.75 hrs by LC/MS/MS analysis; type: ADME, organism-based; parameters: dose 30 mg/kg, route intravenous; how it was run: as §3
[30] = target: Mitogen-activated protein kinase 11 (Homo sapiens) (UniProt Q15759); test: Inhibition of human SAPK2B at 10 uM relative to control
[31] = target: Cyclin-dependent kinase 5/CDK5 activator 1 (Homo sapiens) (UniProt Q00535+Q15078); test: Inhibition of human CDK5/p25 at 10 uM relative to control; type: protein-complex assay
[32] = Plasma concentration in ICR mouse at 30 mg/kg, iv measured at 0.25 hrs by LC/MS/MS analysis; type: ADME, organism-based; parameters: dose 30 mg/kg, route intravenous; how it was run: as §3
[33] = target: Glycogen synthase kinase-3 alpha (Homo sapiens) (UniProt P49840); test: Inhibition of human GSK3alpha at 10 uM relative to control
[34] = Ratio of drug level from brain to plasma in ICR mouse at 30 mg/kg, iv measured at 0.75 hrs; type: ADME, organism-based; parameters: dose 30 mg/kg, route intravenous; conditions: read-out: BPR; how it was run: as §3
[35] = target: 3-phosphoinositide-dependent protein kinase 1 (Homo sapiens) (UniProt O15530); test: Inhibition of human PDK1 at 10 uM relative to control
[36] = target: RAC-alpha serine/threonine-protein kinase (Homo sapiens) (UniProt P31749); test: Inhibition of human PKBalpha at 10 uM relative to control
[37] = Clearance in rat at 3 mg/kg, iv by LC/MS/MS analysis; type: ADME, organism-based; parameters: dose 3 mg/kg, route intravenous; conditions: in vivo; how it was run: as §1
[38] = target: MAP kinase-activated protein kinase 5 (Homo sapiens) (UniProt Q8IW41); test: Inhibition of human PRAK at 10 uM relative to control
[39] = Oral bioavailability in rat at 5 mg/kg by LC/MS/MS analysis; type: ADME, organism-based; conditions: in vivo; how it was run: as §1
[40] = AUC (0 to infinity) in rat at 5 mg/kg, po by LC/MS/MS analysis; type: ADME, organism-based; parameters: time infinity, dose 5 mg/kg, route oral; conditions: plasma; how it was run: as §2
[41] = target: Mitogen-activated protein kinase 8 (Homo sapiens) (UniProt P45983); test: Inhibition of human JNK1alpha1 at 10 uM relative to control

Chain of Tyrosine-protein kinase Lck (Homo sapiens) (P06239 2-509 limits assumed): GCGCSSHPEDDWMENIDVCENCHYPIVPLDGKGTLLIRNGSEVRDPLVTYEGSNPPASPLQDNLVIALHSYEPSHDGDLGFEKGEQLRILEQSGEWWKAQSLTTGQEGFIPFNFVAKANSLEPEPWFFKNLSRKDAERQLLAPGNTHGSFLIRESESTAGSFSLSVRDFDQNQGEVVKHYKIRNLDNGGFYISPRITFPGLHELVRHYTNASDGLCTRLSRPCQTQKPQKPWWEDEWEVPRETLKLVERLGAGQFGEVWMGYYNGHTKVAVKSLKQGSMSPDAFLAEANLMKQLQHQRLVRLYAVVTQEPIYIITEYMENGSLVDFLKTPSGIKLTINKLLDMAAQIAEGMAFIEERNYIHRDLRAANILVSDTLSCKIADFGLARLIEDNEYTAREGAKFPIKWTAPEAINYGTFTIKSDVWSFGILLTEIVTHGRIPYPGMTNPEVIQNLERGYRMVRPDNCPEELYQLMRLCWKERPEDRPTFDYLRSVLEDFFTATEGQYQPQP
Chain of Cyclin-dependent kinase 5/CDK5 activator 1 (Homo sapiens) (Q00535 whole entry): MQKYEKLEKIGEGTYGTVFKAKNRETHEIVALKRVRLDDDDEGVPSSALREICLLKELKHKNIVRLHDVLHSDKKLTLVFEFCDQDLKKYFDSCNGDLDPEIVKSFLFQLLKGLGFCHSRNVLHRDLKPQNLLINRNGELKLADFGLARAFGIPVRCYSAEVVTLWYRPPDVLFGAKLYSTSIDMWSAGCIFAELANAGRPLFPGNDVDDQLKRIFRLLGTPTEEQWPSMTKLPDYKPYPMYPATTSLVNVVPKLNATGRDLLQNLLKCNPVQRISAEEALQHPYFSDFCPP
Chain of Cyclin-dependent kinase 5/CDK5 activator 1 (Homo sapiens) (Q15078 99-307 partner limits assumed): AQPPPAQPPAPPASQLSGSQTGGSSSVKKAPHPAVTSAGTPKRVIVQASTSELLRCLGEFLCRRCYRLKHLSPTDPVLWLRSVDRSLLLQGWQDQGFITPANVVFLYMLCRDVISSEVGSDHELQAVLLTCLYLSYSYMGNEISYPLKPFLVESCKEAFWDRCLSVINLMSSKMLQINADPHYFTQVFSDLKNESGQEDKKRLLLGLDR
Chain of Mitogen-activated protein kinase 11 (Homo sapiens) (Q15759 whole entry): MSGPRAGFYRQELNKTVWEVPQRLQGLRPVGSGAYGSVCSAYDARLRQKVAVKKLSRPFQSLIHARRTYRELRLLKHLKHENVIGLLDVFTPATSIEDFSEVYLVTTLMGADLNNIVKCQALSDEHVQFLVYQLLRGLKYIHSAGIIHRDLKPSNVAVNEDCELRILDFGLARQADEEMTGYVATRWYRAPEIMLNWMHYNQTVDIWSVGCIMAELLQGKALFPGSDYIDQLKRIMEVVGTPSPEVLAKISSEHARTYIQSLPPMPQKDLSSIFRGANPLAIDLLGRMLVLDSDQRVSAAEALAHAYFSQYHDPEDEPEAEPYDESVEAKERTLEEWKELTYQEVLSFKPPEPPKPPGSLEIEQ
Chain of MAP kinase-activated protein kinase 2 (Homo sapiens) (P49137 whole entry, looked up): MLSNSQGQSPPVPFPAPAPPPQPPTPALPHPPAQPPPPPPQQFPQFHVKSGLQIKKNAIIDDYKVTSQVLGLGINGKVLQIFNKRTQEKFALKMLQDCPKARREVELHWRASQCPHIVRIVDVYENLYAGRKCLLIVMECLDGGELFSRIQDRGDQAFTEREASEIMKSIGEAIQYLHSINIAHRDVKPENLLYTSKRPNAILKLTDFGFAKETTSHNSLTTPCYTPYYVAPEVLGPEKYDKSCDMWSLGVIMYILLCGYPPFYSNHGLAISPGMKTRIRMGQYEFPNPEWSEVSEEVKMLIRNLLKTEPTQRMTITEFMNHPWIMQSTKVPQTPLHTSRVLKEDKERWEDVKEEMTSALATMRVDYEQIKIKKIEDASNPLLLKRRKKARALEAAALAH
Chain of Mitogen-activated protein kinase 12 (Homo sapiens) (P53778 whole entry): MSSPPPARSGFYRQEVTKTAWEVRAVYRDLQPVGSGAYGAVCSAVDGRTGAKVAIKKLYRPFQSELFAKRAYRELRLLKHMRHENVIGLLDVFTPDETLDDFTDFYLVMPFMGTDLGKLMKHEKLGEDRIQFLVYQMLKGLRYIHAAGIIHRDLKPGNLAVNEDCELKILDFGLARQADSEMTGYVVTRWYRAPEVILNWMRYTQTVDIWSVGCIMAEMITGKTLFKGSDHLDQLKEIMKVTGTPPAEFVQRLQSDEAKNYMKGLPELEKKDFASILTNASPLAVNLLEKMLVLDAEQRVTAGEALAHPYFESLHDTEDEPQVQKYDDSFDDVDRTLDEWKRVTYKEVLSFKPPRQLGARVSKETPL
Chain of Ribosomal protein S6 kinase alpha-5 (Homo sapiens) (O75582 whole entry, looked up): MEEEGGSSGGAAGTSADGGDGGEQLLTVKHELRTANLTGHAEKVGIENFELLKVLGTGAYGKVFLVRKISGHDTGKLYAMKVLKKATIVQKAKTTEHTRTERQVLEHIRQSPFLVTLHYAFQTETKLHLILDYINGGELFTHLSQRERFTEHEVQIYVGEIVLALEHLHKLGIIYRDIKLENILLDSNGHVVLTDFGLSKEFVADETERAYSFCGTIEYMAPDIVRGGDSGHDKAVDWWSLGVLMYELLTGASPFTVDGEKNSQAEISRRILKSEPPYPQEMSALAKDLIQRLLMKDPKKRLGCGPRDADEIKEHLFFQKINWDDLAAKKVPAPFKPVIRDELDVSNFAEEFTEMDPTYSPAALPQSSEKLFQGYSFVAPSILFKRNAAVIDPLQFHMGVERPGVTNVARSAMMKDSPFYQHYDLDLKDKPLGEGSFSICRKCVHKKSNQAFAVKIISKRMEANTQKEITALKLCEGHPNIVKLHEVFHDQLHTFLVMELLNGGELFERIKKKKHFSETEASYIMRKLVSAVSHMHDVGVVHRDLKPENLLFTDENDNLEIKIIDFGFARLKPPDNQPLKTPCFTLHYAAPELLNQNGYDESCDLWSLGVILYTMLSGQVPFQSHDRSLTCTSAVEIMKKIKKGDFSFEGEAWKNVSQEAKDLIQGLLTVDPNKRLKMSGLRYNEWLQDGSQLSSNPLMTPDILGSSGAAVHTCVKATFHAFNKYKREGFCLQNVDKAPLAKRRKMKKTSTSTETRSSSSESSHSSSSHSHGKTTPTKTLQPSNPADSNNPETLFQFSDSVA
Chain of Glycogen synthase kinase-3 alpha (Homo sapiens) (P49840 2-483 limits assumed): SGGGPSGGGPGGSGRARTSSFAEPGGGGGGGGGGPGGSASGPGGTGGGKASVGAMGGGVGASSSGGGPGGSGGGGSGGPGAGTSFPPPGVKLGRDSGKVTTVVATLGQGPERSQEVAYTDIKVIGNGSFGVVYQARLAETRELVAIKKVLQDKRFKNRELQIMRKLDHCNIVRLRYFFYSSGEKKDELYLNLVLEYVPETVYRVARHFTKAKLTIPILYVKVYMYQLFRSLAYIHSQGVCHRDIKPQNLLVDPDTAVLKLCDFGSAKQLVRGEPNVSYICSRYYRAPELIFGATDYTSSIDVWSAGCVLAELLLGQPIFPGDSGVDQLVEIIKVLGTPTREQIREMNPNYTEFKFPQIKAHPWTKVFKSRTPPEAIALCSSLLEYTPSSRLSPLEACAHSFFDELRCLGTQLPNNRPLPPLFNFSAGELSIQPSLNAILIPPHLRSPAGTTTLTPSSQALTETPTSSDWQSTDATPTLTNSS
Chain of Serine/threonine-protein kinase Sgk1 (Homo sapiens) (O00141 whole entry): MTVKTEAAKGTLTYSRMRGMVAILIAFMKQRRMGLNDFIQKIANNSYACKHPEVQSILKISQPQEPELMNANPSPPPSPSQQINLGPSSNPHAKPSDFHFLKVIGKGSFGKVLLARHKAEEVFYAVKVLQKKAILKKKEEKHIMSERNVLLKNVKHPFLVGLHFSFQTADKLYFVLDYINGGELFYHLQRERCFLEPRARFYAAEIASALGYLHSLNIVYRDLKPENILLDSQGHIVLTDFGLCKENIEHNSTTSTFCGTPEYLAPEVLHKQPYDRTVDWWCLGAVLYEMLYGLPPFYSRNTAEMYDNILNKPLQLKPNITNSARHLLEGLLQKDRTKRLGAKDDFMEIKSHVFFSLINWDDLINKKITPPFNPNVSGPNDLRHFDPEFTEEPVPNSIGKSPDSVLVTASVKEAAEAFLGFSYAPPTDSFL
Chain of Phosphorylase b kinase gamma catalytic chain, liver/testis isoform (Homo sapiens) (P15735 whole entry, canonical isoform): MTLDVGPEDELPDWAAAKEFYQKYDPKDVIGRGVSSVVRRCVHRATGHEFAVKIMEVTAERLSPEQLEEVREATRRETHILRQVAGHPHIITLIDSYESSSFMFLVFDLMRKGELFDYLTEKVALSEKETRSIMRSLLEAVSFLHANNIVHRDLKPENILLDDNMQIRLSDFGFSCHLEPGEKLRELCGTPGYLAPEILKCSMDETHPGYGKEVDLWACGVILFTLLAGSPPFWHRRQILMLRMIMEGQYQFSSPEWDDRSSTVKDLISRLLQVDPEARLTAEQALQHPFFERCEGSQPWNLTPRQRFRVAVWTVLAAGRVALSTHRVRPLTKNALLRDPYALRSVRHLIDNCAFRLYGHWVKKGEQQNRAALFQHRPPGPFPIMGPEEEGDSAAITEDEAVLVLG

## COc1ccc(OCCNc2cccn3c(=O)[nH]nc23)cc1
[1]
  IC50: 13 µM

## Cc1cc(NCCCc2ccncc2)c2n[nH]c(=O)n2c1.Cl
[2]
  EC50: 6.23 µM
[1]
  IC50: 0.607 µM

## COc1ccc(OCCn2nc3c(N)cccn3c2=O)cc1
[1]
  IC50: > 50 µM

## Cc1cc(NCCCc2ccccn2)c2n[nH]c(=O)n2c1.Cl
[2]
  EC50: 21.1 µM
[1]
  IC50: 1.2 µM

## Cc1cc(CCCNc2cc(Cl)cn3c(=O)[nH]nc23)ccn1.Cl
[2]
  EC50: 7.03 µM
[1]
  IC50: 0.818 µM

## Cc1cc(NCCCc2ccnc(Cl)c2)c2n[nH]c(=O)n2c1.Cl
[2]
  EC50: 12.1 µM
[1]
  IC50: 0.774 µM

## Nc1cccn2c(=O)[nH]nc12
[1]
  IC50: > 50 µM

## Cc1cc(NCCCN2CCNCC2)c2n[nH]c(=O)n2c1.Cl
[1]
  IC50: > 50 µM

## Cl.O=c1[nH]nc2c(NCCCc3cccc(OCCN4CCOCC4)c3)cc(Cl)cn12
[2]
  EC50: 3.84 µM
[1]
  IC50: 0.247 µM

## Cc1cc(NCCCc2ccc(N)cc2)c2n[nH]c(=O)n2c1.Cl
[2]
  EC50: 18.4 µM
[1]
  IC50: 1.01 µM

## COc1cc(CCCNc2cc(C)cn3c(=O)[nH]nc23)ccn1.Cl
[2]
  EC50: 9.11 µM
[1]
  IC50: 0.641 µM

## Cc1cc(NCCCc2ccc(C)nc2)c2n[nH]c(=O)n2c1.Cl
[2]
  EC50: 1.25 µM
[1]
  IC50: 0.309 µM

## Cc1cc(NCCCn2ccnc2)c2n[nH]c(=O)n2c1.Cl
[2]
  EC50: 13.3 µM
[1]
  IC50: 1.36 µM

## Cl.O=c1[nH]nc2c(NCCCc3ccncc3)cc(Cl)cn12
[3]
  inhibition: 2%
[4]
  inhibition: 18%
[5]
  half-life: 24 min
[6]
  AUC(0-inf): 2490 ng·h/mL
[7]
  concentration at 0.25 h: 214 ng/g
[8]
  inhibition: 19%
[9]
  inhibition: -1%
[10]
  inhibition: 25%
[11]
  inhibition: 14%
[12]
  inhibition: 19%
[13]
  inhibition: -1%
[14]
  inhibition: 9%
[15]
  inhibition: 27%
[16]
  inhibition: 90%
[17]
  inhibition: 15%
Homo sapiens
  inhibition: 0%
[18]
  inhibition: 9%
[19]
  inhibition: 54%
[20]
  inhibition: 22%
[21]
  Kp at 0.25 h: 0.34
[22]
  half-life: 72 min
[2]
  EC50: 1.78 µM
[23]
  inhibition: 5%
[24]
  solubility: > 10000 µg/mL
[25]
  inhibition: 21%
[26]
  inhibition: 34%
[27]
  inhibition: 5%
[28]
  concentration at 0.75 h: 107 ng/g
[29]
  concentration at 0.75 h: 1050 ng/mL
[30]
  inhibition: 1%
[31]
  inhibition: 53%
[32]
  concentration at 0.25 h: 634 ng/mL
[33]
  inhibition: 99%
[34]
  Kp at 0.75 h: 0.1
[35]
  inhibition: 10%
[1]
  IC50: 0.111 µM
[36]
  inhibition: 12%
[37]
  clearance: 20 mL/min/kg
[38]
  inhibition: 14%
[39]
  bioavailability: 83%
[40]
  AUC(0-inf): 3460 ng·h/mL
[41]
  inhibition: 9%

## COc1cccc(CCCNc2cc(Cl)cn3c(=O)[nH]nc23)c1
[2]
  EC50: 2.71 µM
[1]
  IC50: 0.19 µM

## Cc1ccc(CCCNc2cc(Cl)cn3c(=O)[nH]nc23)cn1.Cl
[2]
  EC50: 2.74 µM
[1]
  IC50: 0.342 µM

## COc1ccc(OCCNc2cc(C)cn3c(=O)[nH]nc23)cc1
[1]
  IC50: 7.01 µM

## Cc1cc(N(C)CCCc2ccccn2)c2n[nH]c(=O)n2c1.Cl
[1]
  IC50: 50 µM

## Cl.Nc1cc(CCCNc2cc(Cl)cn3c(=O)[nH]nc23)ccn1
[2]
  EC50: 2.36 µM
[1]
  IC50: 0.249 µM

## Cl.O=c1[nH]nc2c(NCCCc3cccnc3)cc(Cl)cn12
[2]
  EC50: 1.68 µM
[1]
  IC50: 0.52 µM

## Cc1cc(NCCCc2cccnc2)c2n[nH]c(=O)n2c1.Cl
[2]
  EC50: 5.44 µM
[1]
  IC50: 0.354 µM

## COc1ccc(CCC(=O)Nc2cccn3c(=O)[nH]nc23)cc1
[1]
  IC50: > 50 µM

## Cl.O=c1[nH]nc2c(NCCCc3ccnc(Cl)c3)cc(Cl)cn12
[2]
  EC50: 2.63 µM
[1]
  IC50: 0.199 µM
